Where a name gives a salt, the structure may show the parent alone.
Experiments:
HepG2 [1] = assay: Cytotoxicity against human HepG2 cells assessed as inhibition rate at 2.5 uM incubated for 72 hrs by MTT assay relative to control; type: functional
Method in brief: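 HepG2 exposed to each compound at 2.5 µM-range single concentration for 72 h at 37 °C after overnight attachment in DMEM + 10% FBS; 0.1% DMSO control. MTT 4 h, DMSO solubilisation, A570; inhibition rate = (Ac−As)/(Ac−Ab)×100.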

HepG2 [2] = assay: Cytotoxicity against human HepG2 cells assessed as inhibition of proliferation incubated for 72 hrs by MTT assay; type: functional, cell-based; settings: HepG2, 72 h
Method in brief: (§1)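 Cells plated at 3×10³/well, grown overnight in DMEM + 10% FBS, then exposed to compounds (DMSO stocks; 0.1% DMSO negative control) for 72 h at 37 °C. MTT (5 mg/mL in PBS, added at 10%) for 4 h, formazan dissolved in DMSO, A570 read. Inhibition = (Ac−As)/(Ac−Ab)×100; IC50 by calculator; ≥3 independent repeats.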

A549 = assay: Cytotoxicity against human A549 cells assessed as inhibition of proliferation incubated for 72 hrs by MTT assay; type: functional, cell-based; settings: A549, 72 h; method in brief: as §1
U-251 = assay: Cytotoxicity against human U251 cells assessed as inhibition of proliferation incubated for 72 hrs by MTT assay; type: functional, cell-based; settings: U-251, 72 h; method in brief: as §1
Bel-7402 = assay: Cytotoxicity against human Bel-7402 cells assessed as inhibition of proliferation incubated for 72 hrs by MTT assay; type: functional, cell-based; settings: Bel-7402, 72 h; method in brief: as §1

With `COc1cc(C(=O)c2nc3c(Br)cccc3c(=O)[nH]2)cc(OC)c1OC` the inhibition at 2.5 µM (HepG2 [1]) was 1.3%.

`O=C(c1nc2ccccc2c(=O)[nH]1)c1ccccc1C(F)(F)F` gave an IC50 (HepG2 [2]) greater than 50 µM.

Compound `COc1cc(C(=O)c2nc3cc(F)ccc3c(=O)[nH]2)cc(OC)c1OC` has an inhibition at 2.5 µM (HepG2 [1]) of 9.7%.

For `COc1cc(C(=O)c2nc3cccc(Br)c3c(=O)[nH]2)cc(OC)c1OC`, the inhibition at 2.5 µM (HepG2 [1]) was 5.1%.

With `COc1cc(C(=O)c2nc3c(Cl)cccc3c(=O)[nH]2)cc(OC)c1OC` the inhibition at 2.5 µM (HepG2 [1]) was 9.2%.

For `COc1cc(C(=O)c2nc3cc(F)c(F)cc3c(=O)[nH]2)cc(OC)c1OC`, the inhibition at 2.5 µM (HepG2 [1]) was 1.2%.

`COc1cc(C(=O)c2nc3c(OC)cccc3c(=O)[nH]2)cc(OC)c1OC` gave an inhibition at 2.5 µM (HepG2 [1]) of 8.1%.

`COc1cc(C(=O)c2nc(Cl)c3ccccc3n2)cc(OC)c1OC` was tested, and the inhibition at 2.5 µM (HepG2 [1]) was 18.4%, the IC50 (A549) was 7.09 µM and the IC50 (U-251) was greater than 100 µM. The IC50 (Bel-7402) was 6.88 µM and the IC50 (HepG2 [2]) was 10.9 µM.

For `COc1cc(C(=O)c2nc3ccc(Br)cc3c(=O)[nH]2)cc(OC)c1OC`, the inhibition at 2.5 µM (HepG2 [1]) was 3.4%.

`COc1cc(C(=O)c2nc3ccccc3c(=O)n2Cc2nnc(-c3ccc(Cl)cc3)o2)cc(OC)c1OC` was tested, and the inhibition at 2.5 µM (HepG2 [1]) was 2.3%.

`O=C(c1ccc(OC(F)(F)F)cc1)c1nc2ccccc2c(=O)[nH]1` was tested, and the IC50 (HepG2 [2]) was greater than 50 µM.

For `COc1cc(C(=O)c2nc3cccc(Cl)c3c(=O)[nH]2)cc(OC)c1OC`, the inhibition at 2.5 µM (HepG2 [1]) was 3.7%.

For `COc1cccc2c1C(=O)c1c(O)c3c(c(O)c1C2=O)C[C@@](O)(C(=O)CO)C[C@@H]3O[C@H]1C[C@H](N)[C@H](O)[C@H](C)O1` [DOXORUBICIN HYDROCHLORIDE], the IC50 (U-251) was 0.157 µM, the IC50 (Bel-7402) was 1.28 µM and the IC50 (HepG2 [2]) was 2.21 µM.

`C=CCn1c(C(=O)c2cc(OC)c(OC)c(OC)c2)nc2ccccc2c1=O` was tested, and the inhibition at 2.5 µM (HepG2 [1]) was 21%, the IC50 (A549) was 10.5 µM and the IC50 (U-251) was 13 µM. For the same compound, the IC50 (Bel-7402) was 10.7 µM and the IC50 (HepG2 [2]) was 14.1 µM.

For `COc1ccc(C(=O)c2nc3ccccc3c(=O)[nH]2)cc1`, the IC50 (HepG2 [2]) was greater than 50 µM.

With `O=C(c1ccc(Cl)cc1)c1nc2ccccc2c(=O)[nH]1` the IC50 (HepG2 [2]) was greater than 50 µM.

Work on `COc1cc(C(=O)c2nc3ccc([N+](=O)[O-])cc3c(=O)[nH]2)cc(OC)c1OC` yielded an inhibition at 2.5 µM (HepG2 [1]) of 8.8%.

`COc1cc2nc(C(=O)c3cc(OC)c(OC)c(OC)c3)[nH]c(=O)c2cc1OC` gave an inhibition at 2.5 µM (HepG2 [1]) of 5.1%.

With `COc1cc(C(=O)c2nc3ccccc3c(=O)n2Cc2nnc(-c3ccc(F)cc3)o2)cc(OC)c1OC` the inhibition at 2.5 µM (HepG2 [1]) was 26.3%, the IC50 (A549) was 7.66 µM and the IC50 (U-251) was 27.5 µM. It also gave an IC50 (Bel-7402) of 4.86 µM and an IC50 (HepG2 [2]) of 7.07 µM.

With `O=C(c1nc2ccccc2c(=O)[nH]1)c1ccccc1OC(F)(F)F` the IC50 (HepG2 [2]) was greater than 50 µM.

For `COc1cc(C(=O)c2nc(OC(C)C)c3ccccc3n2)cc(OC)c1OC`, the inhibition at 2.5 µM (HepG2 [1]) was 10.8%, the IC50 (A549) was 7.27 µM and the IC50 (U-251) was greater than 100 µM. It also gave an IC50 (Bel-7402) of 4.91 µM and an IC50 (HepG2 [2]) of 7.45 µM.

`COc1cc(C(=O)c2nc3cc(Br)ccc3c(=O)[nH]2)cc(OC)c1OC` was tested, and the inhibition at 2.5 µM (HepG2 [1]) was 17.6%, the IC50 (A549) was 7.27 µM and the IC50 (U-251) was greater than 100 µM. The IC50 (Bel-7402) was 4.91 µM and the IC50 (HepG2 [2]) was 7.45 µM.

`CCOc1nc(C(=O)c2cc(OC)c(OC)c(OC)c2)nc2ccccc12` showed an inhibition at 2.5 µM (HepG2 [1]) of 32%, an IC50 (A549) greater than 100 µM and an IC50 (U-251) of 10.6 µM. It also gave an IC50 (Bel-7402) of 8.29 µM and an IC50 (HepG2 [2]) of 15.6 µM.

In the case of `COc1cc(C(=O)c2nc3cccc(F)c3c(=O)[nH]2)cc(OC)c1OC`, the inhibition at 2.5 µM (HepG2 [1]) is reported as 9.4%.

`COc1cc(C(=O)c2nc3cccc(OC)c3c(=O)[nH]2)cc(OC)c1OC` was tested, and the inhibition at 2.5 µM (HepG2 [1]) was 10.2%, the IC50 (A549) was 15.4 µM and the IC50 (U-251) was 19.2 µM. It also gave an IC50 (Bel-7402) of 7.1 µM and an IC50 (HepG2 [2]) of 9.15 µM.

Work on `COc1cc(C(=O)c2nc3c(F)cccc3c(=O)[nH]2)cc(OC)c1OC` yielded an inhibition at 2.5 µM (HepG2 [1]) of 6.8%.

In the case of `COc1cc(C(=O)c2nc3ccccc3c(=O)n2C)cc(OC)c1OC`, the inhibition at 2.5 µM (HepG2 [1]) is reported as 17.4%, the IC50 (A549) is reported as 20.3 µM and the IC50 (U-251) is reported as greater than 100 µM. It also gave an IC50 (Bel-7402) of 6.34 µM and an IC50 (HepG2 [2]) of 8.19 µM.

For `COc1ccc2c(=O)[nH]c(C(=O)c3cc(OC)c(OC)c(OC)c3)nc2c1`, the inhibition at 2.5 µM (HepG2 [1]) was 43.4%, the IC50 (A549) was 12.7 µM and the IC50 (U-251) was 13.7 µM. The IC50 (Bel-7402) was 4.13 µM and the IC50 (HepG2 [2]) was 10.6 µM.

For `COc1cc(C(=O)c2nc3ccc(F)cc3c(=O)[nH]2)cc(OC)c1OC`, the inhibition at 2.5 µM (HepG2 [1]) was 5.1%.

`O=C(c1ccc(O)cc1)c1nc2ccccc2c(=O)[nH]1` [PENIPANOID C] showed an IC50 (HepG2 [2]) greater than 50 µM.

For `COc1cc(C(=O)c2nc3ccccc3c(=O)n2Cc2nnc(-c3ccco3)o2)cc(OC)c1OC`, the inhibition at 2.5 µM (HepG2 [1]) was 34.4%, the IC50 (A549) was 4.62 µM and the IC50 (U-251) was 15.9 µM. For the same compound, the IC50 (Bel-7402) was 8.15 µM and the IC50 (HepG2 [2]) was 7.51 µM.

`COc1ccccc1C(=O)c1nc2ccccc2c(=O)[nH]1` gave an IC50 (HepG2 [2]) greater than 50 µM.

In the case of `O=C(c1ccc(F)cc1)c1nc2ccccc2c(=O)[nH]1`, the IC50 (HepG2 [2]) is reported as greater than 50 µM.

With `COc1cc(C(=O)c2nc3ccccc3c(=O)n2Cc2nnc(-c3ccc(C)cc3)o2)cc(OC)c1OC` the inhibition at 2.5 µM (HepG2 [1]) was 12.6%, the IC50 (A549) was 47.1 µM and the IC50 (U-251) was 27 µM. The IC50 (Bel-7402) was 8.88 µM and the IC50 (HepG2 [2]) was 10.5 µM.

`O=C(c1ccc(C(F)(F)F)cc1)c1nc2ccccc2c(=O)[nH]1` gave an IC50 (HepG2 [2]) greater than 50 µM.

With `COc1cc(C(=O)c2nc3cc(Cl)ccc3c(=O)[nH]2)cc(OC)c1OC` the inhibition at 2.5 µM (HepG2 [1]) was 8.2%.

Work on `C#CCn1c(C(=O)c2cc(OC)c(OC)c(OC)c2)nc2ccccc2c1=O` yielded an inhibition at 2.5 µM (HepG2 [1]) of 54.7%, an IC50 (A549) of 7.66 µM and an IC50 (U-251) of 12.8 µM. It also gave an IC50 (Bel-7402) of 5.4 µM and an IC50 (HepG2 [2]) of 4.97 µM.

In the case of `COc1ccc2nc(C(=O)c3cc(OC)c(OC)c(OC)c3)[nH]c(=O)c2c1`, the inhibition at 2.5 µM (HepG2 [1]) is reported as 4.2%.

Compound `COc1cc(C(=O)c2nc3ccc(Cl)cc3c(=O)[nH]2)cc(OC)c1OC` has an inhibition at 2.5 µM (HepG2 [1]) of 3.4%.

Compound `COc1cc(C(=O)c2nc3cc([N+](=O)[O-])ccc3c(=O)[nH]2)cc(OC)c1OC` has an inhibition at 2.5 µM (HepG2 [1]) of 6.9%.
